# Screening data as filed in PubChem.
# Beta cell apopt: inhibitors of cytokine-induced beta cell apoptosis, primary screen, luminescence; INS-1E cytokine-induced death, ATP luminescence, 48 h; percent of positive-control rescue, neutral wells zero; protection from apoptosis, % (no concentration beside the values); AID 435005, 2010; 300,000 tested, 0.8% active;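 active = Every replicate reaches about 75%, or at least half do and their mean reaches it too, limit read from the data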;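 note: 0% = cytokine-treated negative control wells and 100% = positive control rescue; higher means more ATP so stronger rescue from cytokine killing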
# Mdm2 MdmX PPI: inhibitors of human Mdm2-MdmX association, primary screen, cell-based, luminescence, split luciferase, SaOS-2, uHTS. inhibition, % at 8 µM. SaOS-2 split-luciferase Mdm2/MdmX complementation. 330,000 tested, 3% active. Protein Mdm4 (Homo sapiens) + E3 ubiquitin-protein ligase Mdm2 (Homo sapiens), …;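 active = inhibition of at least 50% at 8 µM in the primary screen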
# Lmaj promast: Leishmania major promastigote growth inhibition, primary screen | Leishmania major promastigotes, resazurin fluorescence viability | inhibition, % at 10 µM | 200,000 tested, 9% active | AID 1063, 2008; in the data active = inhibition above about 50%;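 note: promastigotes grown with compound for 44 hours at 28 °C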
# T cruzi inh: inhibitors of intracellular T. cruzi growth, primary screen, luminescence, NIH3T3 host cells; inhibition, % (no concentration beside the values); AID 1885, 2009; T. cruzi beta-gal in NIH3T3, 90 h; 300,000 tested, 1.4% active;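 active = mean inhibition across valid replicates above about 55%, limit read from the data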;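 note: signal also drops with host cell toxicity which is not excluded here; 0% = plate median of DMSO wells and 100% = zero luminescence signal; higher percent means less beta-gal luminescence so fewer parasites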
#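 assay system = mouse NIH/3T3 fibroblasts infected with β-gal-expressing T. cruzi Tulahuen C4 | input = 5,000 NIH/3T3 host cells per well | buffer or medium = DMEM plus 2% FBS | timing = 3 h host attachment, then at least 90 h co-culture | measured by = GalScreen luminescence, 60 min | evaluation = luminescence reflecting intracellular parasite burden, expressed as percent inhibition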
# CSC inhib: cancer stem cell viability inhibitors, primary screen, luminescence; cancer stem cell-like cells viability; inhibition, % at 7.5 µM; 300,000 tested, 1.1% active; in the data active = inhibition above about 75%; tested in HMLE shEcad cells
# SKKanGAS inh: S. pyogenes SKKanGAS growth inhibitors in kanamycin, primary screen, streptokinase expression inhibitor project, SKKanGAS strain, BacTiter-Glo luminescence | 6 h | inhibition, % at 7.5 µM | 300,000 tested, 1.3% active;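 active = mean replicate score, as percent of positive control median, at least 50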;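 note: strain carries kanamycin resistance gene driven by streptokinase promoter and grows in 40 µg/ml kanamycin; loss of luminescence reflects streptokinase promoter inhibition or plain growth inhibition; 0% = median of DMSO wells and 100% = positive control at its reference dose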
# An asterisk follows results filed as active; · = no result given. In the library only some 9.4% were active in any assay of this set; here they are far more common.
SMILES,Beta cell apopt,Mdm2 MdmX PPI,Lmaj promast,T cruzi inh,CSC inhib,SKKanGAS inh
COc1cc(OC)c(OC)cc1/C=C1\CC(C)C/C(=C\c2cc(OC)c(OC)cc2OC)C1=O (stereo not given),14,·,·,59*,12,56*
Cc1ccc(NS(=O)(=O)c2ccc(N3CCN(c4ccc(O)cc4)CC3)c([N+](=O)[O-])c2)c(C)c1,20,17,98*,10,83*,39
OC(c1ccccc1)C1CN(Cc2ccccc2)CCC1(O)c1ccccc1 (stereo not given),-4,0,85*,9,-14,-3
Cc1cc(C)c(NC(=O)COC(=O)COc2ccc3c(C)cc(=O)oc3c2)c(Cl)c1,-2,12,·,·,·,·
CCOc1ccc(CCNC(=O)CN2C(=O)c3cccnc3Oc3ccc(Cl)cc32)cc1,1,11,·,10,-14,2
CCCC1=Nc2cc(C(=O)NCCN3CCOCC3)ccc2Sc2ccccc21,0,4,·,18,23,-8
COc1cccc(NC(=O)[C@@H](NC(=O)N2CCn3c2nc2ccccc23)C(C)C)c1,-8,18,·,15,-1,1
CCOc1cc(CNCc2ccncc2)cc(Br)c1OCc1ccc(F)cc1,6,-2,93*,51,9,-10
CN1CCN(C(=S)Nc2cc([N+](=O)[O-])ccc2Cl)CC1,9,·,66*,·,17,·
Oc1ccc(Br)cc1C=Nc1ccc2c3c(cccc13)CC2,6,29,71*,-5,6,-23
Cc1nc(-c2ccc(Cl)cc2)sc1C1(C)CC(c2ccc(C#N)cc2)=NO1 (stereo not given),9,4,·,3,29,13
Cc1ccc(Nc2cc(C)nn2-c2nc(C)cc(C)n2)cc1,55,32,92*,37,16,101*
COc1ccc(-c2n[nH]c(=S)n2-c2ccc3c(c2)OCCO3)cc1,2,-20,-2,-13,-20,1
O=C(NCCc1c[nH]c2ccccc12)C1CCN(S(=O)(=O)c2ccccc2F)CC1,-10,5,98*,2,25,-3
C=CCSc1ncnc2sc(C)c(C)c12,4,1,54*,-10,-12,8
CCOC(=O)C(=O)Nc1ccc(F)cc1,1,-4,-6,-15,4,-6
Cc1nn(CC(=O)NCc2cccnc2)c(=O)c2ccccc12,-7,-22,51*,-13,10,5
COc1ccccc1NS(=O)(=O)c1ccc(-c2cc(C)no2)s1,21,49,·,-10,-2,4
CCOc1cc2nc(-c3ccc(OC)c(OC)c3)nc(N3CC(C)OC(C)C3)c2cc1OC (stereo not given),6,33,3,24,-6,14
CCOc1c(Cl)cc(CNCc2ccncc2)cc1OC,7,18,84*,0,2,-2
Cc1ncc(CO)c(/C=N/NC(=S)Nc2ccc(F)cc2)c1O,·,14,-1,22,·,39
CCN(c1cccc(C)c1)S(=O)(=O)c1ccc2c(c1)CCN2C(C)=O,-2,38,94*,9,31,0
CCn1c(=O)c(=O)[nH]c2cc(C(=O)NCC3CCCCC3)ccc21,2,5,68*,-12,-10,-2
CCOCCCNc1ccc(N2C(=O)CCCC2=O)cc1[N+](=O)[O-],-5,-1,·,-1,-11,-3
CCOc1ccc(-c2[nH]ncc2-c2ccc(Cl)cc2)c(O)c1,8,23,·,11,38,-3
SMILES,Beta cell apopt,Mdm2 MdmX PPI,Lmaj promast,T cruzi inh,CSC inhib,SKKanGAS inh
COc1cccc(NC(=S)N(Cc2ccccn2)Cc2ccccc2Cl)c1,5,-1,62*,24,7,6
CN(C)S(=O)(=O)c1ccc(NC(=O)c2ccc(Br)o2)cc1,-2,-21,-2,5,-4,-4
CCn1cc(CN2CCC(n3nccc3NC(=O)c3ccc4c(c3)OCO4)CC2)c(C)n1,·,-12,·,12,-2,4
CCNC(=O)Nc1nc2ccccc2s1,-1,-54,6,-6,-4,11
CCCCCCn1c(CN2CCCCC2CC)nc2c1c(=O)n(C)c(=O)n2C (stereo not given),13,-6,60*,31,17,-6
COc1cc(/C=N/NC(=O)c2cc(-c3c(C)nn(-c4ccccc4)c3C)n[nH]2)ccc1O,35,-50,43,-15,9,87*
COc1ccccc1N(C)S(=O)(=O)c1ccc(C(=O)Nc2ccc3nc(C)sc3c2)cc1,-9,33,100*,16,17,16
CN(Cc1ccc(C#CCCO)cc1)CC1CCCN(CCc2ccc(Cl)cc2)C1 (stereo not given),·,29,·,35,-9,3
COc1ccc(C(=O)Nc2ccc(Nc3ccccc3)cc2)cc1Br,8,2,·,38,24,3
O=C(NCC1CCN(S(=O)(=O)c2ccccc2)CC1)Nc1ccccc1,-1,0,·,1,-5,5
CN1C(=O)N(C)c2cccc3cccc1c23,-9,4,·,-6,-8,-15
CN=c1c([N+](=O)[O-])nn(-c2ccc3c(c2)OCCO3)n1O,34,16,43,61*,1,10
CN(C)C(CNC(=O)CCc1nc2sc3c(c2c(=O)[nH]1)CCCC3)c1ccccc1 (stereo not given),3,-17,·,-6,-1,-9
CCOc1ccc2[nH]c(=O)c(CN(CC3COCCO3)C(=O)c3ccc(C)cc3)cc2c1 (stereo not given),3,-5,93*,-2,-10,32
Cc1nc(C(=O)NCc2ccccc2)sc1C1(C)CC(c2ccccc2)=NO1 (stereo not given),-11,32,·,2,-7,4
CCOc1nc(OCC)c2cnn(C)c2n1,-3,32,·,3,7,-6
CCOCCCn1c(SCC(=O)Nc2cccc(OC)c2)nc2ccccc2c1=O,6,12,·,2,-10,2
COc1cc(NC(=S)NC(C)(C)C)c(OC)cc1Cl,2,16,67*,16,-4,3
Cn1c(=O)c2c(ncn2CC(=O)N/N=C/c2c[nH]c3ccccc23)n(C)c1=O,-24,8,·,-1,-9,3
Cc1c(C(=O)NCC2COc3ccccc3O2)oc2ccc(S(=O)(=O)N3CCOCC3)cc12 (stereo not given),2,33,41,8,30,7
O=c1cc(CN2CCN(c3ccccc3)CC2)nc2scc(-c3ccccc3)n12,-5,23,5,31,-1,-1
COc1cc(/C=C2\CCc3ccccc3C2=O)cc(OC)c1OC,1,27,77*,-5,-12,-3
